Here are results for nine compounds from ChEMBL document CHEMBL4011603, “Synthesis of clarithromycin ketolides chemically modified at the unreactive C10-methyl group” (2017).

For test [1], the system named is Staphylococcus aureus. Nature of the test: Antibacterial activity against Staphylococcus aureus ATCC 29213 by broth microdilution method. The test is classed as functional. A digest of the protocol: (§1)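 Standard broth microdilution; the endpoint is the minimal inhibitory concentration, reported in μg/mL. Clarithromycin is the reference macrolide. Strains are respiratory-pathogen isolates of S. pneumoniae and S. aureus.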
(In general: In broth dilution the organism is exposed to a series of concentrations in liquid medium.)

Test [2] deals with Streptococcus pneumoniae. Nature of the test: Antibacterial activity against macrolide-resistant Streptococcus pneumoniae BAA1402 expressing mef gene by broth microdilution method. The test is classed as functional. In short, it runs like this: (§2)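 Standard broth microdilution for MIC against respiratory-pathogen strains, reported in μg/mL, with clarithromycin included as the reference macrolide.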

Test [3] relates to Staphylococcus aureus. Nature of the test: Antibacterial activity against constitutively macrolides/lincosamides/streptogramines-resistant Staphylococcus aureus ND048910 expressing erm gene by broth microdilution method. The test is classed as functional. A digest of the protocol:
as §2

Test [4] relates to Streptococcus pneumoniae. Nature of the test: Antibacterial activity against macrolides/lincosamides/streptogramines resistant Streptococcus pneumoniae 3914 by broth microdilution method. The test is classed as functional. In short, it runs like this: as §2
Test [5] relates to Staphylococcus aureus. The test can be described thus: Antibacterial activity against macrolide-resistant Staphylococcus aureus BAA976 expressing mef gene by broth microdilution method. The test is classed as functional. A digest of the protocol:
as §2

In test [6] the test system is Staphylococcus aureus. The test can be described thus: Antibacterial activity against inducibly macrolides/lincosamides/streptogramines-resistant Staphylococcus aureus BAA977 expressing erm gene by broth microdilution method. The test is classed as functional. A digest of the protocol:
as §2

In test [7] the test system is Streptococcus pneumoniae. The test can be described thus: Antibacterial activity against Streptococcus pneumoniae ATCC 4961 by broth microdilution method. The test is classed as functional. In short, it runs like this:
as §1

The subject of test [8] is Streptococcus pneumoniae. Nature of the test: Antibacterial activity against macrolides/lincosamides/streptogramines-resistant Streptococcus pneumoniae BAA1407 expressing mef and erm genes by broth microdilution method.

≈ marks a conversion by molar mass, not a printed value. Where only a bound is given, the exact number is not on record here.

Usually MIC stands for the lowest concentration found to suppress growth. A high value points to weaker potency. In the case of `CC[C@H]1OC(=O)[C@H](C)[C@@H](O)[C@H](C)[C@@H](O[C@@H]2O[C@H](C)C[C@H](N(C)C)[C@H]2OC(C)=O)[C@](C)(OC)C[C@@H](C)C(=O)/C(Cc2ccccc2)=C/[C@]1(C)O`, the MIC in test [1] is 16 µg/mL (≈ 23.2 µM); in test [2], 0.5 µg/mL (≈ 0.725 µM); in test [3], above 64 µg/mL; in test [4] it was 64 µg/mL (≈ 92.8 µM); in test [5], 16 µg/mL (≈ 23.2 µM); in test [6] it was 32 µg/mL (≈ 46.4 µM). The values for the MIC in test [7] and in test [8] were 0.25 µg/mL (≈ 0.362 µM) and above 64 µg/mL, respectively.

As for `C=C1C(=O)[C@H](C)C[C@@](C)(OC)[C@H](O[C@@H]2O[C@H](C)C[C@H](N(C)C)[C@H]2OC(C)=O)[C@@H](C)C(=O)[C@@H](C)C(=O)O[C@H](CC)[C@@]2(C)OC(=O)N(Cc3ccccc3)[C@H]12`, the MIC worked out at 1 µg/mL (≈ 1.35 µM) in test [1]; 0.125 µg/mL (≈ 0.168 µM) in test [2]; 64 µg/mL (≈ 86.1 µM) in test [3]; 2 µg/mL (≈ 2.69 µM) in test [4]; 2 µg/mL (≈ 2.69 µM) in test [5]; 2 µg/mL (≈ 2.69 µM) in test [6]. Also, the MIC in test [7] was below 0.07 µg/mL; in test [8], 64 µg/mL (≈ 86.1 µM).

Turning to `CC[C@H]1OC(=O)[C@H](C)C(=O)[C@H](C)[C@@H](O[C@@H]2O[C@H](C)C[C@H](N(C)C)[C@H]2O)[C@](C)(OC)C[C@@H](C)C(=O)[C@H](CNCc2ccccc2)[C@H]2N(C)C(=O)O[C@]12C`, the minimal inhibitory concentration (MIC) is 16 µg/mL (≈ 21.9 µM) in test [1]; 1 µg/mL (≈ 1.37 µM) in test [2]; above 64 µg/mL in test [3]; below 128 µg/mL in test [4]; 32 µg/mL (≈ 43.7 µM) in test [5]; 16 µg/mL (≈ 21.9 µM) in test [6]. Moreover, the minimum inhibitory concentration (MIC) in test [7] came out at 0.25 µg/mL (≈ 0.342 µM); in test [8] it was 64 µg/mL (≈ 87.4 µM).

With `CC[C@H]1OC(=O)[C@H](C)C(=O)[C@H](C)[C@@H](O[C@@H]2O[C@H](C)C[C@H](N(C)C)[C@H]2OC(C)=O)[C@](C)(OC)C[C@@H](C)C(=O)[C@]2(CC=NN2)[C@H]2NC(=O)O[C@]12C`, the MIC is 2 µg/mL (≈ 2.88 µM) in test [1]; 0.25 µg/mL (≈ 0.36 µM) in test [2]; above 128 µg/mL in test [3]; 16 µg/mL (≈ 23 µM) in test [4]; 2 µg/mL (≈ 2.88 µM) in test [5]; 2 µg/mL (≈ 2.88 µM) in test [6]. The minimal inhibitory concentration (MIC) in test [7] is 0.06 µg/mL (≈ 0.0864 µM); in test [8] it was 64 µg/mL (≈ 92.1 µM).

Consider `CC[C@H]1OC(=O)[C@H](C)C(=O)[C@H](C)[C@@H](O[C@@H]2O[C@H](C)C[C@H](N(C)C)[C@H]2OC(C)=O)[C@](C)(OC)C[C@@H](C)C(=O)[C@H](CNCc2cccnc2)[C@H]2NC(=O)O[C@@]21C`, for which the minimum inhibitory concentration (MIC) in test [1] is 1 µg/mL (≈ 1.31 µM); in test [2], 0.06 µg/mL (≈ 0.0789 µM); in test [3] it was above 64 µg/mL; in test [4] it was 4 µg/mL (≈ 5.26 µM); in test [5], 2 µg/mL (≈ 2.63 µM); in test [6], 4 µg/mL (≈ 5.26 µM). The MIC in test [7] worked out at 0.015 µg/mL (≈ 0.0197 µM); in test [8], 64 µg/mL (≈ 84.1 µM).

`C=C1C(=O)[C@H](C)C[C@@](C)(OC)[C@H](O[C@@H]2O[C@H](C)C[C@H](N(C)C)[C@H]2OC(C)=O)[C@@H](C)C(=O)[C@@H](C)C(=O)O[C@H](CC)[C@@]2(C)OC(=O)N[C@H]12`: the MIC in test [1] is 32 µg/mL (≈ 49 µM); in test [2], 2 µg/mL (≈ 3.06 µM); in test [3], above 64 µg/mL; in test [4], 128 µg/mL (≈ 196 µM); in test [5], 64 µg/mL (≈ 98 µM); in test [6], 64 µg/mL (≈ 98 µM). The minimum inhibitory concentration (MIC) in test [7] was 1 µg/mL (≈ 1.53 µM); in test [8] it was above 64 µg/mL.

Take `CC[C@H]1OC(=O)[C@H](C)[C@@H](O[C@H]2C[C@@](C)(OC)[C@@H](O)[C@H](C)O2)[C@H](C)[C@@H](O[C@@H]2O[C@H](C)C[C@H](N(C)C)[C@H]2O)[C@](C)(OC)C[C@@H](C)C(=O)[C@H](C)[C@@H](O)[C@]1(C)O` [CLARITHROMYCIN]: the MIC is 0.125 µg/mL (≈ 0.167 µM) in test [1]; 2 µg/mL (≈ 2.67 µM) in test [2]; above 64 µg/mL in test [3]; above 16 µg/mL in test [4]; 64 µg/mL (≈ 85.6 µM) in test [5]; above 64 µg/mL in test [6]. Also, the MIC in test [7] was 0.015 µg/mL (≈ 0.0201 µM); in test [8], above 8 µg/mL.

For the compound `CCOC(=O)C(C[C@H]1C(=O)[C@H](C)C[C@@](C)(OC)[C@H](O[C@@H]2O[C@H](C)C[C@H](N(C)C)[C@H]2OC(C)=O)[C@@H](C)C(=O)[C@@H](C)C(=O)O[C@H](CC)[C@@]2(C)OC(=O)N[C@H]12)C(=O)OCC`, the MIC was 0.25 µg/mL (≈ 0.308 µM) in test [1]; 0.125 µg/mL (≈ 0.154 µM) in test [2]; above 128 µg/mL in test [3]; 4 µg/mL (≈ 4.92 µM) in test [4]; 0.5 µg/mL (≈ 0.615 µM) in test [5]; 0.5 µg/mL (≈ 0.615 µM) in test [6]. Also, the MIC in test [7] was found to be 0.06 µg/mL (≈ 0.0738 µM); in test [8], 128 µg/mL (≈ 157 µM).

With `CC[C@H]1OC(=O)[C@H](C)C(=O)[C@H](C)[C@@H](O[C@@H]2O[C@H](C)C[C@H](N(C)C)[C@H]2OC(C)=O)[C@](C)(OC)C[C@@H](C)C(=O)[C@H](CNCc2ccccc2)[C@H]2NC(=O)O[C@@]21C`, the MIC in test [1] was 0.25 µg/mL (≈ 0.329 µM); in test [2], below 0.0072 µg/mL; in test [3], above 64 µg/mL; in test [4] it was 64 µg/mL (≈ 84.2 µM); in test [5], 0.5 µg/mL (≈ 0.658 µM); in test [6], 1 µg/mL (≈ 1.32 µM). Moreover, in test [7], the minimal inhibitory concentration (MIC) was below 0.007 µg/mL.
